Assay results published in ChEMBL document CHEMBL4138118, “Novel thioglycosyl analogs of glycosyltransferase substrates as antiviral compounds against classical swine fever virus and hepatitis C virus” (Eur J Med Chem, 2017).

Experiments:
[1] = Cytotoxicity against human Huh7.5 cells assessed as reduction in cell viability after 72 hrs by MTT method; type: cell-based
[2] = Cytotoxicity against SK6 cells assessed as reduction in cell viability after 2 days by MTS method; type: cell-based, Sus scrofa; conditions: pig; for Activity: 48 h; for CC50 at 48 h: SK6 cells
In short: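 SK6 viability by MTS (CellTiter 96 AQueous) assay; CC50 is the concentration reducing viability by 50%, taken from the dose-response curve.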

[3] = Selectivity index, ratio of CC50 for Huh7.5 cells to IC50 for HCV Jc1/JFH; type: toxicity; conditions: human, read-out: Ratio CC50/IC50
In short: (§1)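 Selectivity index is CC50/IC50, taken from the cell viability assay (SK6 by MTS, Huh-7.5 by MTT) and the matching pseudo-plaque reduction assay.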

[4] = system: Classical swine fever virus; test: Antiviral activity against CSFV infected in SK6 cells assessed as reduction of pseudo-plaque formation after 2 days by immunoperoxidase monolayer assay; type: functional, organism-based; conditions: 48 h
[5] = Selectivity index, ratio of CC50 for SK6 cells to IC50 for CSFV; type: toxicity; conditions: pig, read-out: Ratio CC50/IC50; in short: as §1
Hepatitis C virus [6] = test: Antiviral activity against HCV Jc1/JFH infected in human Huh7.5 cells assessed as reduction of pseudo-plaque formation after 72 hrs by immunoperoxidase monolayer assay; type: functional, organism-based, Hepacivirus hominis; conditions: Huh7.5, 72 h
In short: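 Huh-7.5 cells seeded at 1.5 × 10^4 per well, infected next day with Jc1/JFH HCVcc (genotype 2a) at MOI 0.1 for 3 h. Virus removed, medium with compound added; 72 h later cells fixed in cold methanol, permeabilized (0.5% Triton X-100), stained with anti-core antibody (1:300), HRP secondary. Pseudo-plaques counted by microscopy against untreated infected control; IC50 at 50% plaque reduction; three independent experiments.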

[7] = Cytotoxicity against human Huh7-J17 cells assessed as decrease in cell viability after 72 hrs by MTT assay; type: cell-based
In short: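 Uninfected Huh7-J17, Huh7-J20 or Huh-7.5 cells incubated with compound, then viability read by MTT. Time stated as 72 h for Huh7-J20 and Huh7-J17, and 48 h for Huh-7.5. Results expressed relative to DMSO-treated cells (100%); CC50 from the dose-response curve.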

Hepatitis C virus [8] = test: Antiviral activity against HCV infected in human Huh7-J17 cells assessed as inhibition of viral RNA replication after 72 hrs by bright-glo luciferase reporter assay; type: functional, organism-based, Hepacivirus hominis
In short: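 Huh7-J17 replicon cells seeded in 96-well plates together with compound, DMSO or sofosbuvir and incubated 72 h. Cells lysed and luciferase read with Bright-Glo. Values expressed as % of DMSO-treated cells; IC50 from dose-response fit; three experiments.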

## CC(=O)OC[C@H]1O[C@@H](Sc2ccc(NC(=O)CCC(=O)OC[C@H]3O[C@@H](n4ccc(=O)[nH]c4=O)[C@@H]4OC(C)(C)O[C@@H]43)cn2)[C@H](OC(C)=O)[C@@H](OC(C)=O)[C@@H]1OC(C)=O
[1]
  CC50 at 72 h: 328 µM
[2]
  Activity: Dose-dependent effect
  CC50 at 48 h: 207 µM
[3]
  selectivity ratio: 1.4
[4]
  IC50: 103 µM
[5]
  selectivity ratio: 2
Hepatitis C virus [6]
  IC50: 231 µM

## CC(=O)OC[C@H]1O[C@@H](Sc2ccc(NC(=O)[C@H]3O[C@@H](n4ccc(=O)[nH]c4=O)[C@H](O)[C@@H]3O)cn2)[C@H](OC(C)=O)[C@@H](OC(C)=O)[C@@H]1OC(C)=O
[1]
  CC50 at 72 h: 402 µM
[2]
  Activity: Dose-dependent effect
  CC50 at 48 h: 350 µM
[3]
  selectivity ratio: 1.1
[4]
  IC50: 320 µM
[5]
  selectivity ratio: 1.1
Hepatitis C virus [6]
  IC50: 373 µM

## CC(=O)OC[C@H]1O[C@@H](Sc2ccc(NC(=O)CCC(=O)OC[C@H]3O[C@@H](n4ccc(=O)n(C(=O)c5ccccc5)c4=O)[C@H](O[Si](C)(C)C(C)(C)C)[C@@H]3O[Si](C)(C)C(C)(C)C)cn2)[C@H](OC(C)=O)[C@@H](OC(C)=O)[C@@H]1OC(C)=O
[1]
  CC50 at 72 h: 71 µM
[2]
  Activity: Dose-dependent effect
  CC50 at 48 h: 45 µM
[3]
  selectivity ratio: 1.6
[4]
  IC50: 13 µM
[5]
  selectivity ratio: 3.5
Hepatitis C virus [6]
  IC50: 45 µM

## CC(C)(C)[Si](C)(C)OC[C@H]1O[C@@H](Sc2ccc(NC(=O)[C@H]3O[C@@H](n4ccc(=O)[nH]c4=O)[C@H](O[Si](C)(C)C(C)(C)C)[C@@H]3O[Si](C)(C)C(C)(C)C)cn2)[C@H](OC(=O)c2ccccc2)[C@@H](OC(=O)c2ccccc2)[C@@H]1OC(=O)c1ccccc1
[1]
  CC50 at 72 h: > 270 µM
[2]
  Activity: Dose-dependent effect
  CC50 at 48 h: 186 µM
[3]
  selectivity ratio: > 1.1
[4]
  IC50: 97 µM
[5]
  selectivity ratio: 1.9
Hepatitis C virus [6]
  IC50: > 236 µM

## CC(=O)OC[C@H]1O[C@@H](Sc2ccc(NC(=O)CCC(=O)OC[C@H]3O[C@@H](n4ccc(=O)[nH]c4=O)[C@@H]4OC(C)(C)O[C@@H]43)cn2)[C@H](OC(C)=O)[C@@H](OC(C)=O)[C@H]1OC(C)=O
[1]
  CC50 at 72 h: 340 µM
[2]
  Activity: Dose-dependent effect
  CC50 at 48 h: 194 µM
[3]
  selectivity ratio: 1.6
[4]
  IC50: 49 µM
[5]
  selectivity ratio: 4
Hepatitis C virus [6]
  IC50: 213 µM

## CC(C)OC(=O)[C@H](C)N[P@](=O)(OC[C@H]1O[C@@H](n2ccc(=O)[nH]c2=O)[C@](C)(F)[C@@H]1O)Oc1ccccc1 [SOFOSBUVIR]
[1]
  CC50 at 72 h: 31 µM
[3]
  selectivity ratio: 119
[7]
  CC50 at 72 h: 23.5 µM
Hepatitis C virus [8]
  IC50: 28 nM
Hepatitis C virus [6]
  IC50: 0.26 µM
